Calls of active or inactive are those of the source. The calls are words filed in the database; no cut-off is given here.
Tests used:
Homo sapiens = species on record: Homo sapiens; experiment: Selectivity index, ratio of IC50 for SIRT1 (unknown origin) to EC1.5 for N-terminal his-tagged human SIRT6 expressed in Escherichia coli M15 [pREP4]
[1] = biological target: T1, NAD-dependent protein deacylase sirtuin-6 (Homo sapiens, UniProt Q8N6T7); experiment: Activation of N-terminal his-tagged human SIRT6 expressed in Escherichia coli M15 [pREP4] assessed as increase in peptide demyristoylation incubated for 120 mins using Ac-EALPKK(Myr)-AMC substrate by FDL assay relative to control
T1 sequence (Q8N6T7 whole entry): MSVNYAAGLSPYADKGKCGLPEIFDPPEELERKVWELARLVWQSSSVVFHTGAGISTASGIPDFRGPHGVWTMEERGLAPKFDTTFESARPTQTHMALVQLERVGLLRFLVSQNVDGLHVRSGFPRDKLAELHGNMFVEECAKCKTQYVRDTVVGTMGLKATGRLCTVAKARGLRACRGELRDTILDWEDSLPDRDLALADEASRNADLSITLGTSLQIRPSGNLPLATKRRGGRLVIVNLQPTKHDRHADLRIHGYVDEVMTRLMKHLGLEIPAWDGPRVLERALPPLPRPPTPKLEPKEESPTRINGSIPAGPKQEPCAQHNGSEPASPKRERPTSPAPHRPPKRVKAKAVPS
Method in brief: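 Demyristoylation: 1 µM recombinant SIRT6 preincubated with compound for 20 min at 37 °C in 50 mM Tris-HCl pH 8.0, BSA 1 mg/mL, 1 mM DTT, with 10 µM Ac-EALPKK(Myr)-AMC. Fluorescence read. Mean ± s.d., triplicate wells, three independent experiments.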

[2] = biological target: T1, NAD-dependent protein deacylase sirtuin-6; experiment: Activation of N-terminal his-tagged human SIRT6 expressed in Escherichia coli M15 [pREP4] assessed as increase in deacetylation activity incubated for 2 hrs using Ac-RYQK(Ac)-AMC substrate by FDL assay relative to control
MIA PaCa-2 [3] = experiment: Antiproliferative activity against human MIAPaCa2 cells assessed as reduction in cell viability incubated for 72 hrs by MTT assay; format: functional, cell-based
Method in brief: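 PDAC cells grown in DMEM or RPMI1640 with 10% FBS and penicillin/streptomycin at 37 °C, 5% CO2. Plated in triplicate, then treated with a concentration series for 72 h. Viability read by MTT. IC50 calculated from dose-response curves.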

SK-OV-3 = experiment: Antiproliferative activity against human SKOV3 cells assessed as reduction in cell viability incubated for 72 hrs by MTT assay; format: functional, cell-based
NCI-H1975 = experiment: Antiproliferative activity against human NCI-H1975 cells assessed as reduction in cell viability incubated for 72 hrs by MTT assay; format: functional, cell-based
NCI-H446 = experiment: Antiproliferative activity against human NCI-H446 cells assessed as reduction in cell viability incubated for 72 hrs by MTT assay; format: functional, cell-based
BXPC-3 [4] = experiment: Antiproliferative activity against human BxPC3 cells at 3.3 to 10 uM incubated for 24 hrs by EdU incorporation assay; format: functional, cell-based
Method in brief: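 Cells seeded per well at 8000 (BXPC-3) or 4600 (PANC-1), then treated with a concentration series for 24 h. EdU incorporation detected with an EdU-Apollo kit, with Hoechst counterstain. EdU-positive cells counted by high-content imaging across 10 fields.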

BXPC-3 [5] = experiment: Induction of cell cycle arrest in human BxPC3 cells assessed as increase in accumulation at G2 phase incubated for 48 hrs by propidium iodide staining based flow cytometry; format: functional
Method in brief: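 PANC-1 and BXPC-3 cells in 6-well plates treated with a concentration series for 48 h. Stained with 50 µg/mL propidium iodide for 30 min in the dark. DNA content analysed by flow cytometry for cell-cycle phase distribution.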

PANC-1 = experiment: Inhibition of cell migration of human PANC1 cells at 10 umol/L incubated for 24 hrs by inverted microscopy relative to control; format: functional; conditions: PANC-1, 24 h
Method in brief: (§1)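 PDAC cells are grown to a confluent monolayer at 37 °C in 5% CO2. The monolayer is scratched with a 200 μL pipette tip to make a gap of constant width, then washed with PBS. Cells are exposed to a range of compound concentrations. They are imaged by inverted microscope after 24 h. Migrated cells are counted by hand, and inhibition is expressed relative to untreated wells (100%).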

MIA PaCa-2 [6] = experiment: Inhibition of cell migration of human MIAPaCa2 cells at 10 umol/L incubated for 24 hrs by inverted microscopy relative to control; format: functional; conditions: MIA PaCa-2, 24 h; method in brief: as §1
[7] = biological target: T1, NAD-dependent protein deacylase sirtuin-6; experiment: […] in human PANC1 cells assessed as reduction in H3K9ac levels incubated for 72 hrs by Western blot analysis; format: cell-based; conditions: PANC-1
Method in brief: (§2)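 Cells incubated 72 h with various compound concentrations; whole-cell RIPA lysates with protease inhibitors, BCA-normalised, separated on 12% SDS-PAGE, transferred to PVDF, blocked in 5% milk or BSA. Probed 10 h at 4 °C with antibodies to SIRT6, acetyl-H3K9/K18/K56, total H3, Lin28b, Myc, IGF2BP3, β-actin; HRP secondary, chemiluminescent detection.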

[8] = biological target: T1, NAD-dependent protein deacylase sirtuin-6; experiment: […] in human PANC1 cells assessed as reduction in Lin28b expression levels at 25 uM incubated for 72 hrs by Western blot analysis; format: cell-based; conditions: PANC-1; method in brief: as §2
[9] = biological target: T1, NAD-dependent protein deacylase sirtuin-6; experiment: […] in human BxPC3 cells assessed as reduction in IGF2BP3 expression levels at 25 uM incubated for 72 hrs by Western blot analysis; format: cell-based; conditions: BXPC-3; method in brief: as §2
[10] = Half life in Sprague-Dawley rat at 10 mg/kg, po after 0.083 to 24 hrs by LC-MS/MS analysis; format: ADME, organism-based; conditions: in vivo
Method in brief: (§3)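 Male Sprague-Dawley rats, 6-8 weeks old. Dosing solution of 10 (PO) or 2 (IV) mg/mL in 5% DMSO, 10% Solutol and 85% saline, pH 7. Blood taken by cardiac puncture at 0.083–24 h (PO) or 0.25–24 h (IV). Plasma levels measured by LC-MS/MS. Values are mean ± SD, n = 3.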

[11] = Oral bioavailability in Sprague-Dawley rat at 10 mg/kg after 0.083 to 24 hrs by LC-MS/MS analysis; format: ADME, organism-based; conditions: in vivo
Method in brief: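 Male Sprague-Dawley rats, 6–8 weeks old, received a single dose of 10 mg/kg p.o. or 2 mg/kg i.v. The vehicle was 5% DMSO, 10% Solutol and 85% saline at pH 7. Blood was taken by cardiac puncture at 0.083–24 h (p.o.) or 0.25–24 h (i.v.), and plasma was measured by LC-MS/MS. Values are mean ± SD, n = 3.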

[12] = Half life in Sprague-Dawley rat at 2 mg/kg, iv after 0.25 to 24 hrs by LC-MS/MS analysis; format: ADME, organism-based; conditions: in vivo; method in brief: as §3
[13] = biological target: NAD-dependent protein deacylase sirtuin-5, mitochondrial (Homo sapiens, UniProt Q9NXA8); experiment: Inhibition of SIRT5 (unknown origin) by FDL assay
Sequence of NAD-dependent protein deacylase sirtuin-5, mitochondrial (Q9NXA8 whole entry): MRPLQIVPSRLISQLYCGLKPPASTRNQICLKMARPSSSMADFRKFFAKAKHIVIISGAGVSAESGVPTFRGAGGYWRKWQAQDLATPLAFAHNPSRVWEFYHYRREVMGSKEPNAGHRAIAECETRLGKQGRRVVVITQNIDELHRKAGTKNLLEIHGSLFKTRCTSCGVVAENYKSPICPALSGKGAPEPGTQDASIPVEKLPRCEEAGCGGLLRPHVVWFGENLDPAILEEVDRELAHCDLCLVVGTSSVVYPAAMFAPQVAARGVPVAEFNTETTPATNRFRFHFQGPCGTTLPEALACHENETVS
Method in brief: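 SIRT3 and SIRT5 tested by an outsourced FDL fluorogenic deacetylase assay, each from a different contract provider. The IC50 was determined for each enzyme, with concentrations going up to 200 μM.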

Histone deacetylase 4 = Histone deacetylase 4 (Homo sapiens, UniProt P56524); experiment: Inhibition of HDAC4 (unknown origin) by FDL assay
Sequence of Histone deacetylase 4 (P56524 whole entry): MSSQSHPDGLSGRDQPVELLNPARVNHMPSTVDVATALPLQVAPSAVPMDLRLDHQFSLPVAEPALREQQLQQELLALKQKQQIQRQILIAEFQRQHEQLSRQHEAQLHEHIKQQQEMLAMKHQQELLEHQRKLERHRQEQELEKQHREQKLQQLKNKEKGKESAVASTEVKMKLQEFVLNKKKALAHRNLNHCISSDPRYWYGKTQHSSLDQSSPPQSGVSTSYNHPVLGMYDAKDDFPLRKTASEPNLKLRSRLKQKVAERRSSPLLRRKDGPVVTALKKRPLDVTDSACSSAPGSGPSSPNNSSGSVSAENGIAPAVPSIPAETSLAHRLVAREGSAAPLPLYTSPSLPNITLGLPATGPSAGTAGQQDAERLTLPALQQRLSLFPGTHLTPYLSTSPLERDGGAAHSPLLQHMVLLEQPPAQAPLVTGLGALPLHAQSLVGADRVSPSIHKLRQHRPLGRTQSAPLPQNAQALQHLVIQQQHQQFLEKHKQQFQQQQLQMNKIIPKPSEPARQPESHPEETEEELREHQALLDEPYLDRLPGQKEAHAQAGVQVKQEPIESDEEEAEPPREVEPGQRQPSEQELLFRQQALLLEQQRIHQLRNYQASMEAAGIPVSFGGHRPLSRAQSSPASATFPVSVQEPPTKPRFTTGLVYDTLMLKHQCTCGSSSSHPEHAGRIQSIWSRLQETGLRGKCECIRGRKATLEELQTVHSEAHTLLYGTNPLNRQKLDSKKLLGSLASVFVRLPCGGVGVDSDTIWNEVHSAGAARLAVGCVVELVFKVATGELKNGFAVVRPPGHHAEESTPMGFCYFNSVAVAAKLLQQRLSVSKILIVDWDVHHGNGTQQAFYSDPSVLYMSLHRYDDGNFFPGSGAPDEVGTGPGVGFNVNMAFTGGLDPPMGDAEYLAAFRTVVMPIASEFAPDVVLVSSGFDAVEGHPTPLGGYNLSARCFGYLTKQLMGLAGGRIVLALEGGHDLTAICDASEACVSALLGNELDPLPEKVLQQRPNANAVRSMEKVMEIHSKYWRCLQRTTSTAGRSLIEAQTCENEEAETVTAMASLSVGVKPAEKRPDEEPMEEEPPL
Method in brief: (§4)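 Selectivity testing by FDL assay at concentrations up to 200 µM. SIRT1-2 assays run by an outside contract provider. Values reported as IC50.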

[14] = biological target: Protein deacetylase HDAC6 (Homo sapiens, UniProt Q9UBN7); experiment: Inhibition of HDAC6 (unknown origin) by FDL assay; method in brief: as §4
Sequence of Protein deacetylase HDAC6 (Q9UBN7 whole entry): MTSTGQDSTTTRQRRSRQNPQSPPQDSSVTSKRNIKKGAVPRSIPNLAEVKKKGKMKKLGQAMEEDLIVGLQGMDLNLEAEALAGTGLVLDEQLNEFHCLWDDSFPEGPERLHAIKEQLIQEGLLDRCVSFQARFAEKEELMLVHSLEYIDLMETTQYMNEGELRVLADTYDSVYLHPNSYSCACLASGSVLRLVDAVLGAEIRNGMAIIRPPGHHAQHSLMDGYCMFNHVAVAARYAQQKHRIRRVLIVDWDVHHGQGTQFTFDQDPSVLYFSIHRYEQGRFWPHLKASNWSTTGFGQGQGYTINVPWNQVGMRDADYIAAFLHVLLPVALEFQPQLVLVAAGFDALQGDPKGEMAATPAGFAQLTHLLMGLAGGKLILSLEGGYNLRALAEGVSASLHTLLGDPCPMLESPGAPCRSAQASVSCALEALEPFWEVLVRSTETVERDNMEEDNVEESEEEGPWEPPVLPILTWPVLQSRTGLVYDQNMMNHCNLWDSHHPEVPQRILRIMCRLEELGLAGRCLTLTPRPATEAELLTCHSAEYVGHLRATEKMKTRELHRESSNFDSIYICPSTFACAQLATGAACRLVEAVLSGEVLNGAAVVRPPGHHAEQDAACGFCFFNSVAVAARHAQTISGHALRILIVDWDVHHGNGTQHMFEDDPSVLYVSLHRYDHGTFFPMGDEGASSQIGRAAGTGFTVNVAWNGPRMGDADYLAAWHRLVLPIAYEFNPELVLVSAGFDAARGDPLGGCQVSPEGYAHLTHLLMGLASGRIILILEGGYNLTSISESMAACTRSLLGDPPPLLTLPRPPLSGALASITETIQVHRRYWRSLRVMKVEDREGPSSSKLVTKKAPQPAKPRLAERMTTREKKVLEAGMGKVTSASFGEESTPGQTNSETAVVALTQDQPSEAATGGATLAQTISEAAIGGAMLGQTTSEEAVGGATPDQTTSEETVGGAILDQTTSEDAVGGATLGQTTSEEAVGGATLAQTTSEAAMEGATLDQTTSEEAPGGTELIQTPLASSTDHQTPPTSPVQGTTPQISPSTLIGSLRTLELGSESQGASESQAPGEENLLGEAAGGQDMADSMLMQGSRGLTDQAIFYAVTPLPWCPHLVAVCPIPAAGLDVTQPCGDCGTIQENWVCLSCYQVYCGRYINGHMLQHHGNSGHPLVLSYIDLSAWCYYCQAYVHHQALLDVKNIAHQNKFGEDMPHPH

Histone deacetylase 7 = Histone deacetylase 7 (Homo sapiens, UniProt Q8WUI4); experiment: Inhibition of HDAC7 (unknown origin) by FDL assay; method in brief: as §4
Sequence of Histone deacetylase 7 (Q8WUI4 whole entry): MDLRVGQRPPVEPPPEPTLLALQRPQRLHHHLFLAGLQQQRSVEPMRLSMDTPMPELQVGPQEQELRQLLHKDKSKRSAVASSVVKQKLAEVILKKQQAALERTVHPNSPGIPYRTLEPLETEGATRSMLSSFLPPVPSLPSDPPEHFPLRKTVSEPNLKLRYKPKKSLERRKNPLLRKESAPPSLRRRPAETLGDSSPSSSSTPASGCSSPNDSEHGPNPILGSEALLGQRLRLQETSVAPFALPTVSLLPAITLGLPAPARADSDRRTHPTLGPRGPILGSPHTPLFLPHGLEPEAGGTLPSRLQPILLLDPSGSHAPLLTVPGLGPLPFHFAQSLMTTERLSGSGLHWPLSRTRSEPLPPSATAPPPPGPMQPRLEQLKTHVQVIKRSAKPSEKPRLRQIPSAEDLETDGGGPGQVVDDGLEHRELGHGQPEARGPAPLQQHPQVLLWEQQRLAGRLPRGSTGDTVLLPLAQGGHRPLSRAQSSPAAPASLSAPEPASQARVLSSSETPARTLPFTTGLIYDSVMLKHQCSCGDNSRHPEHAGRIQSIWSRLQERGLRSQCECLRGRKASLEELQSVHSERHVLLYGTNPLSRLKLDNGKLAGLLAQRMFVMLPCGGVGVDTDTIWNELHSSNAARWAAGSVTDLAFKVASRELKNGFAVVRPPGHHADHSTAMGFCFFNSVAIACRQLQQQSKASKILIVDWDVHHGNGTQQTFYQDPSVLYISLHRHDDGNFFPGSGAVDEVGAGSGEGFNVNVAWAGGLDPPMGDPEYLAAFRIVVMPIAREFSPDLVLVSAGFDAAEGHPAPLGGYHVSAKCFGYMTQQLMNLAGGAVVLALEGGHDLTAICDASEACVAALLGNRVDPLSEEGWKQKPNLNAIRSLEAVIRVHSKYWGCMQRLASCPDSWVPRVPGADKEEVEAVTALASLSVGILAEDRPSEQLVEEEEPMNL

Ratio (Homo sapiens): 300
EC1.5 [1]: 0.58 to 0.72 µM
EC50 [1]: 8.91 µM
EC1.5 [2]: 0.58 µM
EC50 [2]: 5.35 µM
IC50 (MIA PaCa-2 [3]; MIA PaCa-2, 72 h): 7.1 µM
inhibition [7]: Dose-dependent effect
inhibition [8]: Active
inhibition [9]: Active
half-life [10]: 7.52 h
bioavailability [11]: 4.24%
t1/2 [12]: 9.06 h
IC50 [13]: > 200 µM
IC50 (Histone deacetylase 4): > 200 µM
IC50 [14]: > 200 µM
IC50 (Histone deacetylase 7): > 200 µM
SMILES: O=C(NC(c1ccccc1)c1ccccc1)c1cc(-c2cc3ccccc3o2)nc2ccccc12
Activity (MIA PaCa-2 [3]): Dose-dependent effect
Activity (SK-OV-3): Active
Activity (NCI-H1975): Active
Activity (NCI-H446): Active
Activity (BXPC-3 [4]): Active
Activity (BXPC-3 [5]): Dose-dependent effect
inhibition at 10 µM (PANC-1): 87.8%
inhibition at 10 µM (MIA PaCa-2 [6]): 57.2%
